{
  "source": "paper PMC8842350",
  "about": "(Journal of Experimental Pharmacology, 2022)",
  "key": {"CYP enzyme": {"system": "CYP enzyme", "details": "cited from earlier work"}, "Sprague Dawley rats [1]": {"system": "Sprague Dawley rats", "experiment": "clinical observations and examinations in rats", "assay_type": "in vivo, rat", "details": "rats treated with trazpiroben", "outline": "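Sprague Dawley rats, 11–12 weeks old, group-housed and acclimatised at least 1 week. Oral gavage at 0 (vehicle: 5% DMSO, 40% PEG 400, 55% saline), 100, 300 or 1000 mg/kg/day, 10 mL/kg, dose expressed as maleate salt. Checked twice daily for mortality, abnormalities and signs of pain or distress. Ophthalmic examination and body weight were recorded once pre-dose.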"}, "beagle dogs [2]": {"system": "beagle dogs", "experiment": "clinical observations, body weight and body temperature in dogs", "assay_type": "in vivo, dog", "outline": "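Four male beagles, 17–18 months old, 9.9–12.8 kg. Oral gelatin capsules at 0 (Avicel:Explotab 10:1), 1, 10 or 30 mg/kg (maleate salt) on days 1, 4, 8 and 11, in a Latin square with ascending doses and 2-day washouts. Checked twice daily for mortality, abnormalities and distress, with daily cage-side observations. Body weight recorded pre-dose and the day before each dosing. Body temperature recorded by implanted telemetry.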"}, "D2 receptor [3]": {"system": "D2 receptor", "details": "humans, cited from earlier work"}, "[4]": {"details": "dogs, 50 mg/kg; cited from earlier work"}, "Sprague Dawley rats [5]": {"system": "Sprague Dawley rats", "experiment": "pulmonary assessments", "assay_type": "in vivo, rat", "details": "male rats, any dose level (100–1000 mg/kg/day)", "outline": "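Eight male Sprague Dawley rats per group. Acclimated 4 days, then placed in head-out plethysmography chambers three times on separate days. On day 1, a single oral gavage dose of 0, 100, 300 or 1000 mg/kg (DMSO/PEG 400/saline vehicle), then immediate chamber placement. Recorded at baseline, through 6 h and about 24 h post-dose. Analysed by repeated-measures ANCOVA with Dunnett–Hsu comparisons against control.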"}, "hERG potassium channel": {"system": "hERG potassium channel", "details": "cited from earlier work"}, "[6]": {"experiment": "toxicokinetic analysis in rat plasma", "assay_type": "in vivo", "details": "all dose groups", "outline": "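Toxicokinetic cohort of 60 Sprague Dawley rats (30 male), separate from the pharmacology groups. A single oral dose was given on day 1 at 0, 100, 300 or 1000 mg/kg (maleate salt). Blood was drawn from the jugular vein of non-fasted rats on a serial schedule. Cmax, Tmax and AUC were derived from plasma concentration–time data.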"}, "humans": {"system": "humans", "details": "any dose up to the maximum of 300 mg; cited from earlier work"}, "CYP3A4": {"system": "CYP3A4", "details": "cited from earlier work"}, "Sprague Dawley rats [7]": {"system": "Sprague Dawley rats", "experiment": "locomotor activity assessments", "assay_type": "in vivo, rat", "details": "female rats; for basic movements: day 2, 4–6 minutes post-commencement of assessment, control 375, p ≤ 0.05", "outline": "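Female rats, 8 per group, dosed orally on days 1 and 2 at 0–1000 mg/kg/day. Tested pre-dose and on day 2: within 10 min after the functional battery, each rat was placed in a dark, sound-attenuated chamber. Photocell recording ran for 40 min, reported in 20 intervals of 2 min each. Read-outs: basic movement, horizontal and vertical ambulation, fine movement, rearing.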"}, "beagle dogs [8]": {"system": "beagle dogs", "experiment": "telemetry hemodynamic measurements in dogs", "assay_type": "in vivo, dog", "details": "for adjusted mean diastolic pressure, lower vs control: 1 hour post-dose; for adjusted mean pulse pressure, lower than controls / adjusted mean systolic pressure, lower than controls: 3 hours post-dose; for adjusted mean systolic pressure, lower than controls: not significant", "outline": "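Telemetered male beagles (abdominal transmitter implanted at least 2 weeks before) given oral capsules at 0, 1, 10 or 30 mg/kg in a Latin square on days 1, 4, 8 and 11. Systolic, diastolic and mean arterial pressure, pulse pressure and heart rate recorded continuously from at least 90 min pre-dose to about 18 h post-dose. Analysed by repeated-measures ANCOVA with Dunnett or Dunnett–Hsu comparisons against control.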"}, "Sprague Dawley rats [9]": {"system": "Sprague Dawley rats", "experiment": "functional observational battery", "assay_type": "in vivo, rat", "details": "female rats, oral ≤ 1000 mg/kg/day, 0.5 hours post-dose on day 2", "outline": "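Eight female Sprague Dawley rats per group received oral gavage on days 1 and 2 at 0, 100, 300 or 1000 mg/kg/day (vehicle: 5% DMSO, 40% PEG 400, 55% saline; 10 mL/kg). Functional observational battery run once pre-dose and about 0.5 h post-dose on day 2, at the same time of day ±2 h. It covered sensory reactivity (approach response, righting reflex), grip strength, foot splay and body temperature.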"}, "D2 receptor [10]": {"system": "D2 receptor", "details": "rats, prolactin release as pharmacodynamic biomarker; cited from earlier work"}, "P-glycoprotein (P-gp)": {"system": "P-glycoprotein (P-gp)", "details": "cited from earlier work"}, "[11]": {"details": "rats, 100 mg/kg; cited from earlier work"}, "rats": {"system": "rats", "details": "doses up to 30 mg/kg; cited from earlier work"}, "[12]": {"details": "beagle dogs; cited from earlier work"}, "beagle dogs [13]": {"system": "beagle dogs", "experiment": "telemetry ECG evaluation in dogs", "assay_type": "in vivo, dog", "outline": "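Male beagles with abdominal ECG/pressure/temperature transmitters implanted at least 2 weeks before. Oral capsule doses of 0, 1, 10 or 30 mg/kg in a Latin square with 2-day washouts. ECG recorded from at least 90 min pre-dose to about 18 h post-dose. QTc from a per-animal regression of 1-min QT versus RR means on the control day. Waveform review at 1, 2, 4, 8, 12 and 18 h. Repeated-measures ANCOVA with Dunnett tests.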"}},
  "note": "Like-named read-outs stand apart in the source and are kept apart here.",
  "data": [
    {"molecule": "O=C(O)c1cccc(CN2CN(C3CCCCC3)C3(CCN(CCCC(=O)c4ccccc4)CC3)C2=O)c1", "note": "[Trazpiroben]", "values": [
      {"measurement": "potential for CYP enzyme induction or inhibition", "setting": "CYP enzyme", "value": "limited potential for CYP enzyme induction or inhibition"},
      {"measurement": "clinical observations, ophthalmic and body weight parameters", "setting": "Sprague Dawley rats [1]", "value": "No unexpected clinical observations or changes"},
      {"measurement": "mortality", "setting": "Sprague Dawley rats [1]", "value": "no trazpiroben-related mortality"},
      {"measurement": "effects on body weight or temperature", "setting": "beagle dogs [2]; doses ≤ 30 mg/kg", "value": "not associated with effects on body weight or temperature"},
      {"measurement": "survival", "setting": "beagle dogs [2]; to study termination on day 12", "value": "all dogs survived"},
      {"measurement": "dose at which maximal D2 receptor engagement occurs", "setting": "D2 receptor [3]; first-in-human Phase I trial", "value": 10, "unit": "mg"},
      {"measurement": "average Cmax in plasma at maximal D2 receptor engagement", "setting": "D2 receptor [3]; inferred using prolactin release", "value": "~ 11 ng/mL"},
      {"measurement": "brain penetration", "setting": "[4]", "value": "minimal brain penetration"},
      {"measurement": "effect on respiration rate or minute volume", "setting": "Sprague Dawley rats [5]", "value": "No biologically relevant effect"},
      {"measurement": "difference in affinity, hERG versus intended D2/D3 receptor targets", "setting": "hERG potassium channel", "value": "10,000 fold"},
      {"measurement": "observed Cmax for each group of rats receiving trazpiroben", "setting": "[6]", "value": "≥ 1450", "unit": "ng/mL"},
      {"measurement": "CNS effects", "setting": "humans", "value": "no CNS effects noted"},
      {"measurement": "CYP3A4 substrate classification", "setting": "CYP3A4; Phase I drug–drug interaction study in healthy volunteers, ref NCT03161405", "value": "non-sensitive CYP3A4 substrate"},
      {"measurement": "basic movements", "setting": "Sprague Dawley rats [7]; 300 mg/kg/day", "value": "199 basic movements in 2 minutes"},
      {"measurement": "basic movements", "setting": "Sprague Dawley rats [7]; 1000 mg/kg/day", "value": "171 basic movements in 2 minutes"},
      {"measurement": "counts of horizontal and vertical ambulation", "setting": "Sprague Dawley rats [7]; ≥ 300 mg/kg/day, 2–6 minutes post-dose", "value": "significantly decreased"},
      {"measurement": "adjusted mean diastolic pressure, higher vs control", "setting": "beagle dogs [8]; 1 mg/kg, 4 hours post-dose, p ≤ 0.05", "value": 6, "unit": "%"},
      {"measurement": "adjusted mean diastolic pressure, lower vs control", "setting": "beagle dogs [8]; 10 mg/kg, p ≤ 0.05", "value": 5, "unit": "%"},
      {"measurement": "adjusted mean pulse pressure, lower than controls", "setting": "beagle dogs [8]; 10 mg/kg", "value": 15, "unit": "%"},
      {"measurement": "adjusted mean systolic pressure, lower than controls", "setting": "beagle dogs [8]; 10 mg/kg", "value": 6, "unit": "%"},
      {"measurement": "adjusted mean diastolic pressure, higher vs control", "setting": "beagle dogs [8]; 10 mg/kg, 4 hours post-dose, p ≤ 0.05", "value": 8, "unit": "%"},
      {"measurement": "adjusted mean diastolic pressure, higher vs control", "setting": "beagle dogs [8]; 10 mg/kg, 5 hours post-dose, p ≤ 0.01", "value": 6, "unit": "%"},
      {"measurement": "adjusted mean diastolic pressure, lower vs control", "setting": "beagle dogs [8]; 30 mg/kg, p ≤ 0.01", "value": 8, "unit": "%"},
      {"measurement": "adjusted mean pulse pressure, lower than controls", "setting": "beagle dogs [8]; 30 mg/kg", "value": 23, "unit": "%"},
      {"measurement": "heart rate, higher than control", "setting": "beagle dogs [8]; 30 mg/kg, 3 hours post-dose (greatest effect), first light cycle", "value": 28, "unit": "%"},
      {"measurement": "adjusted mean systolic pressure, lower than controls", "setting": "beagle dogs [8]; 30 mg/kg", "value": 9, "unit": "%"},
      {"measurement": "adjusted mean diastolic pressure, higher vs control", "setting": "beagle dogs [8]; 30 mg/kg, 4 hours post-dose, p ≤ 0.05", "value": 5, "unit": "%"},
      {"measurement": "adjusted mean diastolic pressure, higher vs control", "setting": "beagle dogs [8]; 30 mg/kg, 5 hours post-dose, p ≤ 0.01", "value": 6, "unit": "%"},
      {"measurement": "changes in diastolic pressure, different from control", "setting": "beagle dogs [8]; all changes, all doses", "value": "≤ 8", "unit": "%"},
      {"measurement": "effects on FOB assessment results", "setting": "Sprague Dawley rats [9]", "value": "No effects were observed"},
      {"measurement": "dose at which maximal D2 receptor engagement occurs", "setting": "D2 receptor [10]", "value": 1, "unit": "mg/kg"},
      {"measurement": "substrate for the efflux transporter P-glycoprotein (P-gp)", "setting": "P-glycoprotein (P-gp)", "value": "substrate"},
      {"measurement": "brain penetration", "setting": "[11]", "value": "minimal brain penetration"},
      {"measurement": "effects in rotarod testing (motor coordination)", "setting": "rats", "value": "no trazpiroben-related effects were observed"},
      {"measurement": "median Tmax", "setting": "[12]", "value": "approximately 1 hour post-dose"},
      {"measurement": "adjusted PR interval mean, lower than control", "setting": "beagle dogs [13]; dogs, 30 mg/kg, 3 hours after administration (maximal effect)", "value": 12, "unit": "%"},
      {"measurement": "adjusted PR interval mean", "setting": "beagle dogs [13]; dogs, 30 mg/kg, 3 hours after administration, control 102 msec", "value": 90, "unit": "ms"},
      {"measurement": "effects on QRS duration or QT interval corrected for heart rate (QTc)", "setting": "beagle dogs [13]; dogs, 1, 10, 30 mg/kg", "value": "no trazpiroben-related effects"},
      {"measurement": "QT interval, lower than control", "setting": "beagle dogs [13]; dogs, first light cycle, 30 mg/kg, not significant at any dose", "value": "≤ 6", "unit": "%"},
      {"measurement": "abnormal ECG waveforms or arrhythmias", "setting": "beagle dogs [13]; male beagle dogs, oral 1, 10, 30 mg/kg", "value": "No abnormal ECG waveforms or arrhythmias were recorded"}
    ]},
    {"molecule": "O=c1[nH]c2ccccc2n1CCCN1CCC(n2c(=O)[nH]c3cc(Cl)ccc32)CC1", "note": "[domperidone, reference compound]", "values": [
      {"measurement": "IC50", "setting": "hERG potassium channel; read-out: IC50, hERG potassium channel", "value": 57, "unit": "nM"},
      {"measurement": "metabolizing enzyme", "setting": "CYP3A4", "value": "primarily metabolized via the cytochrome P450 (CYP) 3A4 enzyme"}
    ]}
  ]
}
